Compound activity: PubChem BioAssay, Sanford-Burnham Center for Chemical Genomics
An excerpt weighted towards active compounds, which were near 1.5% of everything screened.
Rev-erbA mod: modulators of human Rev-erb alpha DNA binding. P20393. Rev-erbα–FITC-DNA binding, fluorescence polarization, 90 min. activity, % at 10 µM. hit rate 0.79% among 370,000. AID 1259318;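 active = activity above about 14%, limit read from the data; passing the limit was not always enough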
Target sequence (P20393 whole entry, looked up): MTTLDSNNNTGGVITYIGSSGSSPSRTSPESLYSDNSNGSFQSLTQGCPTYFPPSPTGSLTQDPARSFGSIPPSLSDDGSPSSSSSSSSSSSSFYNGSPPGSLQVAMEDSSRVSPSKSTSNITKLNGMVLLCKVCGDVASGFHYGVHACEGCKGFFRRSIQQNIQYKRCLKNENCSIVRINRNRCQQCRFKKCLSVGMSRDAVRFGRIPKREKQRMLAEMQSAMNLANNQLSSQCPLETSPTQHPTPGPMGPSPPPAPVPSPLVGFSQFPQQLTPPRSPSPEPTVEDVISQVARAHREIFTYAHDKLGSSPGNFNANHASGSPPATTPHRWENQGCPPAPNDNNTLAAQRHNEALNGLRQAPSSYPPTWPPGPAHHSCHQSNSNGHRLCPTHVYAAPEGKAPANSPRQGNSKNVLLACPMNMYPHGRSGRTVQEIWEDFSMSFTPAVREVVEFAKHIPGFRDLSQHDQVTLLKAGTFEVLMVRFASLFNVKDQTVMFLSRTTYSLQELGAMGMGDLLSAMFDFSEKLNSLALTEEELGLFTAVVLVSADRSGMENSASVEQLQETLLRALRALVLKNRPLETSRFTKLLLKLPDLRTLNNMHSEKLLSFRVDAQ
aDG glyco up: increases alpha dystroglycan glycosylation | Pro5-aDG cells, alpha-DG glycosylation AlphaScreen (IIH6); 0% Pro5, 100% B10-LARGE cell signal | activation, % at 10 µM | hit rate 0.22% among 360,000;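 active = activation of at least 8% versus controls, or a plate z-score of at least 8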;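 also: Pro5 are CHO cells carrying HIG-tagged alpha-DG that lacks glycosylation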
CSN inh: CSN deneddylation inhibition | Q92905 | Purified CSN, SCF-Nedd8-OG deneddylation, fluorescence polarization | inhibition, % at 12.5 µM | hit rate 0.38% among 360,000;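 active = pattern-corrected inhibition above about 35%, with an unprinted fluorescence ratio check between 0.5 and 1.5, limit read from the data, passing the limit was not always enough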
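Assay system: purified human Csn5 enzyme expressed in HEK293T cells; Input: 0.24 nM Csn5 enzyme, final concentration; Reagent: 10 nM SCFSkp2-Nedd8OG; Compound dosing: 12.5 µM single point; Times: reaction 90 min, room temperature; Technique: fluorescence polarization readout.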
HNF4A DNA FP: change in binding of human HNF4 alpha to DNA; P41235; HNF4a-FITC DNA binding, fluorescence polarization, 1 h; activity change, % at 10 µM; hit rate 0.3% among 360,000; AID 1224865; in the data active = activity change above about 30%, passing the limit was not always enough
aDG glyco conf: alpha-DG glycosylation activation, confirmation. shares compounds with aDG glyco up. Pro5-aDG cells, IIH6 AlphaLISA; scaled to LARGE-overexpressing B10 cells as 100%. activation, % at 10 µM (by protocol). hit rate 17% among 600. AID 651671;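 active = activation of at least 7% in one or more replicates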;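 also: cells exposed to compound for two days before detection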
Of the large screens only hits and unclear results are named; the others gave an inactive call (follow-up assays come after a bar, where shown).

CCN(CC)C1=N/C(=C\c2ccco2)C(=O)N1c1ccccc1	none
CC(C)(C)c1ccc(C(=O)Nc2ccc(C(=O)NCc3cccnc3)cc2)cc1	aDG glyco up 2.3 | aDG glyco conf 4.5
CCOC(=O)N1CCN(S(=O)(=O)c2ccc(C(=O)Nc3sc4c(c3C(=O)OC)CCN(C)C4)cc2)CC1	none
CC1(C)CC(=O)C=C(c2ccccc2-c2ccc(S(C)(=O)=O)cc2)C1=O	aDG glyco up 5.6 | aDG glyco conf inactive
CC(=O)Nc1ccc(NC(=S)NC(=O)c2cc3ccccc3o2)cc1	none
CC(=O)c1c(COC(=O)c2ccc(C)cc2)nc2ccccc2[n+]1[O-]	aDG glyco up 2.8 | aDG glyco conf inactive
NCCN1CCN(S(=O)(=O)c2ccc3c(c2)CCN3C(=O)C2CCC2)CC1	none (no result: aDG glyco up, CSN inh, HNF4A DNA FP)
Clc1ccc(CNCCCSc2ncccn2)cc1Cl	aDG glyco up 2.4 | aDG glyco conf inactive
COc1ccc2nc(N/C(N)=N/C(=S)Nc3cccc(C)c3)nc(C)c2c1	none
CC(=O)N1CCCc2cc(S(=O)(=O)N3CCC(C)CC3)ccc21	aDG glyco up 22.9 | aDG glyco conf inactive
O=S1(=O)CC(N2CCCC2)CN1 (stereo not drawn)	none (no result: aDG glyco up, CSN inh, HNF4A DNA FP)
CCS(=O)(=O)N1CCCC(C(=O)c2ccc(OC)cc2C)C1 (stereo not drawn)	aDG glyco up 24.6 | aDG glyco conf inactive
CC(C)(C)C(=O)OCc1nc(-c2ccc(F)cc2)cs1	none
O=C(/C=C/c1ccc(N2CCC(c3ccccc3)=N2)cc1)c1ccccc1	none (no result: aDG glyco up, CSN inh, HNF4A DNA FP)
Nc1nc(-c2cccnc2)nn1S(=O)(=O)c1ccccc1	aDG glyco up 7.2 | aDG glyco conf inactive
NC(c1csc(Nc2cc(Oc3ccccc3)ncn2)n1)C1CCCCC1 (stereo not drawn)	aDG glyco up 9.7 | aDG glyco conf 10.7
CCCCCCCCCCCCCCCCCC(=O)OCC(O)[C@H]1OC[C@H](O)[C@H]1O (stereo partly drawn)	none (no result: aDG glyco up, CSN inh, HNF4A DNA FP)
COc1ccc2cc(CN(C(=O)Nc3ccccc3)C3CCCC3)c(=O)[nH]c2c1	aDG glyco up 16.2 | aDG glyco conf inactive
O=C(CCN1C(=O)S/C(=C\c2cccs2)C1=O)Nc1nccs1	none
COc1ccc2ccccc2c1C=NNC(=O)c1cc(-c2ccc(C)c(C)c2)n[nH]1	none (no result: aDG glyco up, CSN inh, HNF4A DNA FP)
CC(C)OC(=O)C1=CNCC(C)(C)c2c1[nH]c1cc(F)ccc21	none (no result: aDG glyco up, CSN inh, HNF4A DNA FP)
N/C(=N\OC(=O)COc1ccc(Br)cc1Cl)c1ccccn1	aDG glyco up 14.1 | aDG glyco conf inactive
CC(C)(C)C(=O)Nc1ccc(C(=O)NCc2cccnc2)cc1	none
CN(C)S(=O)(=O)c1ccc(C(=O)OCC(=O)N2CC3(C)CC2CC(C)(C)C3)cc1 (stereo not drawn)	none
CC[C@H](C)[C@H](N)C(=O)O	none (no result: aDG glyco up, CSN inh, HNF4A DNA FP)
CCOC(=O)C1CCN(Cc2cc(C(C)C)c(O)c(C(C)C)c2)CC1	aDG glyco up 6.4 | aDG glyco conf inactive
O=C(CN1C(=O)C2(OCCCO2)c2ccccc21)NCc1ccc2ccccc2c1	none (no result: aDG glyco up, CSN inh, HNF4A DNA FP)
Cc1ccc(S(=O)(=O)NC(=O)NCc2ccccn2)cc1	aDG glyco up 51.4 | aDG glyco conf inactive
CC(C)NC(=O)N[C@H]1C[C@@H]2O[C@H](CO)CC[C@@H]2O[C@@H]1CCc1ccc(-c2ccc(F)cc2)cc1	none (no result: aDG glyco up, CSN inh, HNF4A DNA FP)
CC(=O)c1ccc(NC(=O)C2CCCC2)cc1	aDG glyco up 2.1 | aDG glyco conf inactive
O=C1/C(=C/c2cccc(O)c2)SC(=S)N1CC1CCCO1 (stereo not drawn)	none
CC[C@]12c3[nH]c4ccc(Cl)cc4c3CCN1C(=O)[C@@H](CC(=O)NCCc1ccccn1)C[C@@H]2C(=O)N1CCN(C(=O)C2CC2)CC1	aDG glyco up 7.9 | aDG glyco conf inactive
N#Cc1cc2ccc(N3CCOCC3)cc2cc1C#N	aDG glyco up 6.8 | aDG glyco conf inactive
COc1ccc(N/C=C/C(=O)C(F)(F)F)cc1	none
Cc1cccc(N2CCN(C(=O)CSCc3c(C)noc3C)CC2)c1C	aDG glyco up 6.8 (no result: Rev-erbA mod) | aDG glyco conf inactive
